Experimental data as given in ChEMBL document CHEMBL1121726, “Pyrazolopyrimidine nucleosides. 12. Synthesis and biological activity of certain pyrazolo[3,4-d]pyrimidine nucleosides related to adenosine” (1981).
Active and inactive are the calls of the source. The calls are words filed in the database; no cut-off is given here.

Key:
L1210 [1] = assay: Increase in life span of tumor L1210 leukemic mice 1-5 days after 25 mg/kg administered; assay type: functional, Mus musculus
Summary of the method: (§1)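 Mice bearing L1210 or P388 leukemia were injected with drug at the listed dose per injection on the listed days after tumor-cell inoculation. ILS was the percentage increase in life span of treated mice over untreated tumor-bearing controls.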

L1210 [2] = assay: Number of mice surviving 1 day after 25 mg/kg administered; 2/12; assay type: functional, Mus musculus
P388 [3] = assay: Increase in life span of tumor P388 leukemic mice 1-9 days after 40 mg/kg administered; assay type: functional, Mus musculus; summary of the method: as §1
P388 [4] = assay: Toxicity against P388 leukemic cells 1-9 days after administration of 40 mg/kg of the compound; Yes; assay type: functional, organism-based; parameters: dose 40 mg/kg; details: Mus musculus
Summary of the method: (§2)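 Host toxicity was scored in leukemia-bearing mice as drug-induced shortening of life span when higher doses were given on the same schedule: y = yes, n = no, nt = no higher dose tested.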

L1210 [5] = assay: Toxicity against L1210 leukemic cells 1-5 days after administration of 25 mg/kg of the compound; Yes; assay type: functional, organism-based; parameters: dose 25 mg/kg; details: Mus musculus
Summary of the method: (§3)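 Mice bearing L1210 or P388 leukemia were injected at the stated dose per injection on the listed days after tumor-cell inoculation. Host toxicity scores whether higher doses on the same schedule caused drug-induced shortening of life span: y = yes, n = no, nt = no higher dose tested.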

L1210 [6] = assay: […] against L1210 leukemic cells 1-5 days after administration of 50 mg/kg of the compound; Yes; assay type: functional, organism-based; parameters: dose 50 mg/kg; details: Mus musculus
L1210 [7] = assay: In vitro inhibition of growth of L1210 mouse leukemic cells; assay type: functional; details: read-out: ID50 (the source's name)
Summary of the method: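 L1210 cells grown in static suspension culture in Fischer's medium for leukemic cells of mice, exposed to a range of test-compound concentrations. Growth rate measured over 3 days.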

L1210 [8] = assay: Increase in life span of tumor L1210 leukemic mice 1-5 day after 50 mg/kg administered; assay type: functional, Mus musculus; summary of the method: as §1
L1210 [9] = assay: Increase in life span of tumor L1210 leukemic mice 1-9 days after 400 mg/kg administered; assay type: functional, Mus musculus; summary of the method: as §1
L1210 [10] = assay: […] against L1210 leukemic cells 1-9 days after administration of 400 mg/kg of the compound; No higher dose tested; assay type: functional, organism-based; parameters: dose 400 mg/kg; details: Mus musculus
L1210 [11] = assay: Toxicity against L1210 leukemic cells 1-9 days after administration of 200 mg/kg of the compound; Yes; assay type: functional, organism-based; parameters: dose 200 mg/kg; details: Mus musculus; summary of the method: as §3
L1210 [12] = assay: Increase in life span of tumor L1210 leukemic mice 1-9 days after 200 mg/kg administered; assay type: functional, Mus musculus; summary of the method: as §1
L1210 [13] = assay: Increase in life span of tumor L1210 leukemic mice 1-5 days after 400 mg/kg administered; assay type: functional, Mus musculus; summary of the method: as §1
L1210 [14] = assay: […] against L1210 leukemic cells 1-5 days after administration of 400 mg/kg of the compound; No higher dose tested; assay type: functional, organism-based; parameters: dose 400 mg/kg; details: Mus musculus
L1210 [15] = assay: Increase in life span of tumor L1210 leukemic mice 1-5 days after 100 mg/kg administered; assay type: functional; details: Mus musculus; summary of the method: as §1
L1210 [16] = assay: […] against L1210 leukemic cells 1-5 days after administration of 100 mg/kg of the compound; Yes; assay type: functional, organism-based; parameters: dose 100 mg/kg; details: Mus musculus
L1210 [17] = assay: Increase in life span of tumor L1210 leukemic mice 1-5 day after 400 mg/kg administered; assay type: functional, Mus musculus; summary of the method: as §1
L1210 [18] = assay: Toxicity against L1210 leukemic cells 1-5 days after administration of 50 mg/kg of the compound; Yes; assay type: functional, organism-based; parameters: dose 50 mg/kg; details: Mus musculus; summary of the method: as §3
L1210 [19] = assay: Increase in life span of tumor L1210 leukemic mice 1-5 days after 50 mg/kg administered; assay type: functional, Mus musculus; summary of the method: as §1
L1210 [20] = assay: […] against L1210 leukemic cells 1-5 days after administration of 12.5 mg/kg of the compound; Yes; details: Mus musculus
L1210 [21] = assay: Increase in life span of tumor L1210 leukemic mice 1-5 days after 12.5 mg/kg administered; assay type: functional, Mus musculus; summary of the method: as §1
L1210 [22] = assay: […] against L1210 leukemic cells 1-5 days after administration of 200 mg/kg of the compound; Yes; assay type: functional, organism-based; parameters: dose 200 mg/kg; details: Mus musculus
L1210 [23] = assay: Increase in life span of tumor L1210 leukemic mice 1-5 days after 200 mg/kg administered; assay type: functional, Mus musculus; summary of the method: as §1
P388 [24] = assay: Increase in life span of tumor P388 leukemic mice 1-9 days after 6 mg/kg administered; assay type: functional, Mus musculus; summary of the method: as §1
P388 [25] = assay: Toxicity against P388 leukemic cells 1-9 days after administration of 6 mg/kg of the compound; y= Yes; assay type: functional, organism-based; parameters: dose 6 mg/kg; details: Mus musculus; summary of the method: as §2
L1210 [26] = assay: Number of mice surviving 1-5 days after 200 mg/kg administered; 2/6; assay type: functional, Mus musculus
L1210 [27] = assay: Toxicity against L1210 leukemic cells 1-5 days after administration of 200 mg/kg of the compound; nt= No higher dose tested; assay type: functional, organism-based; parameters: dose 200 mg/kg; details: Mus musculus; summary of the method: as §2

N=C(N)c1nn(C2O[C@H](CO)[C@@H](O)[C@H]2O)c2ncnc(N)c12 (stereo partly specified)
ILS (L1210 [1]): 98
Cures (L1210 [2]): 2
ILS (P388 [3]): 29
Toxicity (P388 [4]): Active
Toxicity (L1210 [5]): Active

CN(C)/C=N/c1ncnc2c1cnn2C1O[C@H](CO)[C@@H](O)[C@H]1O (stereo partly specified)
Toxicity (L1210 [6]): Active
IC50 (L1210 [7]): 0.6 µM
ILS (L1210 [8]): 12

OC[C@H]1OC(n2ncc3c(N/N=C/c4ccc(N(CCCl)CCCl)cc4)ncnc32)[C@H](O)[C@@H]1O (stereo partly specified)
ILS (L1210 [9]): -7
IC50 (L1210 [7]): ~10 µM
Toxicity (L1210 [10]): No higher dose tested

NNc1ncnc2c1cnn2C1O[C@H](CO)[C@@H](O)[C@H]1O (stereo partly specified)
IC50 (L1210 [7]): 60 µM
Toxicity (L1210 [11]): Active
ILS (L1210 [12]): 12

OC[C@H]1OC(n2ncc3c(Nc4ccccc4)ncnc32)[C@H](O)[C@@H]1O (stereo partly specified)
ILS (L1210 [13]): -4
Toxicity (L1210 [14]): No higher dose tested

C=CCSc1ncnc2c1cnn2C1O[C@H](CO)[C@@H](O)[C@H]1O (stereo partly specified)
ILS at 100 mg/kg (L1210 [15]): 2%
Toxicity (L1210 [16]): Active

COc1ncnc2c1cnn2C1O[C@H](CO)[C@@H](O)[C@H]1O (stereo partly specified)
Toxicity (L1210 [14]): No higher dose tested
ILS (L1210 [17]): 12

CNc1ncnc2c1cnn2C1O[C@H](CO)[C@@H](O)[C@H]1O (stereo partly specified)
IC50 (L1210 [7]): > 100 µM
Toxicity (L1210 [18]): Active
ILS (L1210 [19]): 4

OC[C@H]1OC(n2ncc3c(NO)ncnc32)[C@H](O)[C@@H]1O (stereo partly specified)
Toxicity (L1210 [20]): Active
IC50 (L1210 [7]): 10 µM
ILS (L1210 [21]): 14

OC[C@H]1OC(n2ncc3c(NCc4ccccc4)ncnc32)[C@H](O)[C@@H]1O (stereo partly specified)
ILS (L1210 [1]): 3
Toxicity (L1210 [5]): Active

O=[N+]([O-])c1ccc(CSc2ncnc3c2cnn3C2O[C@H](CO)[C@@H](O)[C@H]2O)cc1 (stereo partly specified)
Toxicity (L1210 [22]): Active
ILS at 200 mg/kg (L1210 [23]; Mus musculus, L1210): 1%

NC(=O)c1nn(C2O[C@H](CO)[C@@H](O)[C@H]2O)c2ncnc(N)c12 (stereo partly specified)
ILS (P388 [24]): 90
Toxicity (P388 [25]): No higher dose tested
IC50 (L1210 [7]): 0.1 µM
ILS (L1210 [23]): 136
Cures (L1210 [26]): 2
Toxicity (L1210 [27]): No higher dose tested
